In ChEMBL document CHEMBL1817601, “6,7-Dihydro-5H-cyclopenta[d]pyrazolo[1,5-a]pyrimidines and their derivatives as novel corticotropin-releasing factor 1 receptor antagonists” (Bioorg Med Chem, 2011):
pEC50, pIC50: −log10 of the molar value. The source made the active and inactive calls. No cut-off for these calls is given here.

Experiments:
[1] = target: T1, Corticotropin-releasing factor receptor 1 (Homo sapiens, UniProt P34998); test: Displacement of [125I]CRF from human corticotropin-releasing factor receptor 1 expressed in CHO-K1 cells after 2 hrs by gamma counting; format: cell-based
T1 sequence (P34998 whole entry): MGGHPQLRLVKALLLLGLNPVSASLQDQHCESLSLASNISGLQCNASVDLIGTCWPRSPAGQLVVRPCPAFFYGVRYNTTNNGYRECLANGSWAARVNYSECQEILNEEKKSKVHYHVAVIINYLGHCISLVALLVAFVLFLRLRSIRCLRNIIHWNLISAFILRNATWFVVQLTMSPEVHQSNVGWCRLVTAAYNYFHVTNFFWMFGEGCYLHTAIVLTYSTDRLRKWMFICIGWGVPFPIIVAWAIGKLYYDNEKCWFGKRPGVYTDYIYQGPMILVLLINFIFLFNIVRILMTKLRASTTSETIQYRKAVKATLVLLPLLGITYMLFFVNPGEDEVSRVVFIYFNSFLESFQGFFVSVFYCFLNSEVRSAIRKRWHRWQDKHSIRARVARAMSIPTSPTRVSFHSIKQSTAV
In short: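 Crude membranes prepared from CRF1-expressing CHO-K1 cells in 50 mmol/l Tris-HCl with 10 mmol/l MgCl2, 2 mmol/l EDTA and aprotinin. Membranes incubated with 0.5 nmol/l (stock) ¹²⁵I human/rat CRF and compound (1–10,000 nmol/l) for 2 h at room temperature. Reaction ended by centrifugation, pellet washed with PBS/0.01% Triton X-100. IC50 of specific binding taken from concentration–response curves.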

[2] = target: T1, Corticotropin-releasing factor receptor 1; test: Antagonist activity at human corticotropin-releasing factor receptor 1 expressed in CHO-K1 cells assessed as inhibition of CRF-induced cAMP production after 15 mins by enzyme immunoassay; format: functional, cell-based
In short: (§1)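 CHO-K1 cells expressing CRF1 seeded at 1 × 10⁴ cells/well and incubated overnight. Cells washed with F-12, then preincubated 10 min at 37 °C in F-12 with 1 mmol/l IBMX. Compound (1–10,000 nmol/l) added with medium containing 10 nmol/l CRF (stock), then 15 min at 37 °C. Cells chilled and cAMP measured by enzyme immunoassay, blank-corrected; IC50 taken from concentration–response curves.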

[3] = Oral bioavailability in rat at 3 mg/kg; format: ADME, organism-based; conditions: in vivo
[4] = Half life in rat at 3 mg/kg, po; format: ADME, organism-based; design: dose 3 mg/kg, route oral; conditions: in vivo
In short: (§2)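 Fasted male rats (n = 4) given 3 mg/kg orally in saline with 0.5% MC (w/v). Jugular vein blood (heparinized syringe) taken at 1, 2, 4, 6, 8, 24, 48, 72 h. Plasma obtained by centrifugation and stored at −70 °C. AUC, Cmax, Tmax and T1/2 derived from the plasma concentration time course.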

[5] = target: T2, Corticotropin-releasing factor receptor 1 (Rattus norvegicus, UniProt P35353); test: Displacement of [125I]CRF from corticotropin-releasing factor receptor 1 in rat brain membranes after 2 hrs by gamma counting; format: cell membranes
T2 sequence (P35353 whole entry): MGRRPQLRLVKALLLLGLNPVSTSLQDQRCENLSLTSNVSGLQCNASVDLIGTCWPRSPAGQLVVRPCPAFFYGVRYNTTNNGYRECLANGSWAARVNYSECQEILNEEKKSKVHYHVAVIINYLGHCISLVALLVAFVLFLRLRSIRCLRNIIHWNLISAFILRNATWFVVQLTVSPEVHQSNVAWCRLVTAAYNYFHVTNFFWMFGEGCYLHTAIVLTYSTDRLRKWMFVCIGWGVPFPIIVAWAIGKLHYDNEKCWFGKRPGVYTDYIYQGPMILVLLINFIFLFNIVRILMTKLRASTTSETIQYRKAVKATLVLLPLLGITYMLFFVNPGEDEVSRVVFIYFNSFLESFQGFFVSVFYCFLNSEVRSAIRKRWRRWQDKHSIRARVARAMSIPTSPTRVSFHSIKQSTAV

[6] = Ratio of drug level in brain to plasma in rat at 3 mg/kg, po after 1 hr; format: ADME, organism-based; design: dose 3 mg/kg, route oral; conditions: read-out: BPR
[7] = Tmax in rat at 3 mg/kg, po; format: ADME, organism-based; design: dose 3 mg/kg, route oral; conditions: in vivo; in short: as §2
[8] = target: T2, Corticotropin-releasing factor receptor 1; test: Antagonist activity at rat corticotropin-releasing factor receptor 1 expressed in CHO-K1 cells assessed as inhibition of CRF-induced cAMP production after 15 mins by enzyme immunoassay; format: functional, cell-based; in short: as §1
Rattus norvegicus [9] = test: Anxiolytic activity in swim stress-loaded Sprague-Dawley rat assessed as increase in time spent in open arms at 10 mg/kg, po after 1 hr by plus-maze test; format: functional, organism-based; design: dose 10 mg/kg
In short: (§3)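 Male Sprague–Dawley rats (230–280 g) given 0.5% MC vehicle or compound orally 1 h before testing. Rats forced to swim 90 s in 22 °C water, then placed at the maze centre facing a closed arm. Behaviour video-tracked for 5 min; time in open arms and open-arm entries scored. 16 rats per group, mean ± S.E.; Dunnett test against vehicle.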

Rattus norvegicus [10] = test: Anxiolytic activity in swim stress-loaded Sprague-Dawley rat assessed as increase in time spent in open arms at 3 mg/kg, po after 1 hr by plus-maze test; format: functional, organism-based; design: dose 3 mg/kg; in short: as §3
[11] = Volume of distribution at steady state in rat at 0.3 mg/kg, iv; format: ADME, organism-based; design: dose 0.3 mg/kg, route intravenous; conditions: in vivo, read-out: Vdss
In short: (§4)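 Fasted male rats (n = 4) dosed intravenously at 0.3 mg/kg. Samples ice-chilled and centrifuged to plasma, then stored at −70 °C. AUC, T1/2, Vss and CL taken from the plasma concentration time course.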

[12] = AUC (infinity) in rat at 0.3 mg/kg, iv; format: ADME, organism-based; design: time infinity, dose 0.3 mg/kg, route intravenous; conditions: plasma; in short: as §4
[13] = Total clearance in rat at 0.3 mg/kg, iv; format: ADME, organism-based; design: dose 0.3 mg/kg, route intravenous; conditions: in vivo; in short: as §4
[14] = Cmax in rat at 3 mg/kg, po; format: ADME, organism-based; design: dose 3 mg/kg, route oral; conditions: in vivo; in short: as §2
[15] = Half life in rat at 0.3 mg/kg, iv; format: ADME, organism-based; design: dose 0.3 mg/kg, route intravenous; conditions: in vivo; in short: as §4
[16] = AUC (infinity) in rat at 3 mg/kg, po; format: ADME, organism-based; design: time infinity, dose 3 mg/kg, route oral; conditions: plasma; in short: as §2

| Structure (SMILES) | pIC50 [1] | pEC50 [2] | also measured |
| --- | --- | --- | --- |
| CCC(CC)Nc1c2c(nc3c(-c4ccc(OC)cc4SC)c(C)nn13)CCC2 | 7.31 | – | – |
| CCC(CC)Nc1c2c(nc3c(-c4ccc(N(C)C)cc4C)c(C)nn13)CCC2 | 7.42 | – | – |
| CCc1nn2c(NC(CC)CC)c3c(nc2c1-c1ccc(OC)cc1C)CCC3 | 7.01 | – | – |
| CCC(CC)Nc1c2c(nc3c(-c4ccc(OC)c(OC)c4)c(C)nn13)CCC2 | 6.22 | – | – |
| CCC(CC)Nc1c2c(nc3c(-c4ccc(OC)cc4C)c(C)nn13)COC2 | 7.46 | 7.12 | – |
| CCC(CC)Nc1c2c(nc3c(-c4ccc(OC(F)F)cc4Cl)c(C)nn13)CCC2 | 8.52 | 6.70 | – |
| CCC(CC)Nc1c2c(nc3c(-c4ccc(Cl)cc4Cl)c(C)nn13)CCC2 | 7.43 | 6.70 | – |
| CCOc1ccc(-c2c(C)nn3c(NC(CC)CC)c4c(nc23)CCC4)c(Cl)c1 | 7.15 | – | – |
| CCC(CC)Nc1c2c(nc3c(-c4ccc(OC)cc4C)c(C)nn13)CCO2 | 7.51 | 6.19 | – |
| CCC(CC)Nc1c2c(nc3c(-c4ccc(OC)cc4Cl)c(C)nn13)CCO2 | 8.15 | 8.40 | – |
| CCC(CC)Nc1c2c(nc3c(-c4ccc(OC)cc4C)cnn13)CCC2 | 6.62 | – | – |
| CCC(CC)Nc1cc(C)nc2c(-c3ccc(OC)cc3C)c(C)nn12 | – | – | pIC50 [2]: 8.00 |
| CCC(CC)Nc1c2c(nc3c(-c4ccc(OC)cc4C)c(CSC)nn13)CCC2 | 6.21 | – | – |
| CCC(CC)Nc1cc(C)nc2c(-c3ccc(OC)cc3Cl)c(C)nn12 | 8.22 | 7.51 | – |
| CCC(CC)Nc1c2c(nc3c(-c4ccc(OC)cc4C)c(C4CCC4)nn13)CCC2 | 6.31 | – | – |
| CCC(CC)Nc1c2c(nc3c(-c4c(C)cc(OC)cc4C)c(C)nn13)CCC2 | 8.05 | 7.10 | – |
| CCC(CC)Nc1c2c(nc3c(-c4ccc(OC)cc4Cl)c(C)nn13)COC2 | 7.66 | 7.18 | – |

Continued by rising pIC50 [1], values first:

| pIC50 [1] | pEC50 [2] | Structure (SMILES) | also measured |
| --- | --- | --- | --- |
| 6.09 | – | CCC(CC)Nc1c2c(nc3c(-c4cc(C)ccc4C)c(C)nn13)CCC2 | – |
| 6.77 | – | CCC(CC)Nc1c2c(nc3c(-c4ccc(OC)cc4C)c(C)nn13)CCN2 | – |
| 7.03 | – | CCC(CC)Nc1c2c(nc3c(-c4ccc(F)cc4C)c(C)nn13)CCC2 | – |
| 7.08 | 8.10 | CCC(CC)Nc1c2c(nc3c(-c4ccc(OC)cc4Cl)c(C)nn13)OCC2 | – |
| 7.10 | – | CCC(CC)Nc1c2c(nc3c(-c4ccc(OC)cc4C)c(C)nn13)CCS2 | – |
| 7.14 | 6.04 | CCC(CC)Nc1c2c(nc3c(-c4ccc(C)cc4C)c(C)nn13)CCC2 | – |
| 7.23 | – | CCC(CC)Nc1c2c(nc3c(-c4ccc(OC)cc4C)c(C(F)(F)F)nn13)CCC2 | – |
| 7.31 | 7.00 | CCC(CC)Nc1c(C)c(C)nc2c(-c3ccc(OC)cc3Cl)c(C)nn12 | – |
| 7.43 | 6.82 | CCC(CC)Nc1c2c(nc3c(-c4ccc(OC)cc4C)c(C)nn13)CSC2 | – |
| 7.43 | 6.77 | CCC(CC)Nc1c2c(nc3c(-c4ccc(OC)cc4C)c(C)nn13)CCC2 | – |
| 7.66 | 7.33 | CCC(CC)Nc1c2c(nc3c(-c4cc(C)c(OC)cc4C)c(C)nn13)CCC2 | – |
| 7.82 | – | CCC(CC)Nc1c2c(nc3c(-c4ccc(OC(F)(F)F)cc4Cl)c(C)nn13)CCC2 | – |
| 8.40 | 7.40 | CCC(CC)Nc1c2c(nc3c(-c4ccc(OC)cc4Cl)c(C)nn13)CCC2 [ONO-2333MS] | bioavailability [3]: 22%; half-life [4]: 7.8 h; pIC50 [5]: 8.15; Kp at 1 h [6]: 0.4; Tmax [7]: 1 h; pEC50 [8]: 7.40; Activity (Rattus norvegicus [9]): Active; Activity (Rattus norvegicus [10]): Active; Vd [11]: 1.78 L/kg; AUC(0-inf) [12]: 278 ng·h/mL; clearance [13]: 18 mL/min/kg; Cmax [14]: 87.1 ng/mL; half-life [15]: 4.7 h; AUC(0-inf) [16]: 608 ng·h/mL |
